This excerpt belongs to a sample that is enriched for hits.
HSF1 inh: HSF1 inhibition; activity change, negative = inhibition, % at 7.5 µM (by protocol); NIH3T3-HGL HSE-luciferase, MG132-induced, luminescence 8 h; active compounds read low; AID 2098; 0.77% of 300,000 active;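 active means more than half of replicate wells show activity change below -50%, luminescence cut by over half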;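 further: luciferase reports HSF-1 transcriptional activity via heat shock element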
T cruzi repl: blocks replication of Trypanosoma cruzi. T. cruzi beta-gal in NIH3T3, luminescence, 90 h. AID 1885. 1.4% of 300,000 active. inhibition, % (test concentration not listed);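 active means mean inhibition across valid replicates above about 55%, limit read from the data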;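 further: signal also drops with host cell toxicity which is not excluded here; higher percent means less beta-gal luminescence so fewer parasites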
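assay system = mouse NIH/3T3 fibroblasts infected with β-gal-expressing T. cruzi Tulahuen C4 | input = 5,000 NIH/3T3 host cells per well | buffer or medium = DMEM plus 2% FBS | timing = 3 h host attachment, then at least 90 h co-culture | measured by = GalScreen luminescence, 60 min | evaluation = luminescence reflecting intracellular parasite burden, expressed as percent inhibition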
HSF-1 act: increases HSF-1 driven luciferase reporter signal. NIH3T3-HGL HSF-1 luciferase reporter, MG132, 8 h; 100% = twice DMSO control signal. activation, % at 9 µM. 1.7% of 300,000 active;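 active means mean replicate activation of at least 50% with a set share of replicates each reaching 50%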
Lmaj promast: inhibitors of Leishmania major promastigote growth; Leishmania major promastigotes, resazurin fluorescence viability; inhibition, % at 10 µM; 9% of 200,000 active; AID 1063; in the data active means inhibition above about 50%;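 further: promastigotes grown with compound for 44 hours at 28 °C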
Hsp70 act: Hsp70 transcriptional activation, primary screen | activation, % at 10 µM | 0.04% of 200,000 active | HeLa Hsp70 promoter luciferase reporter, luminescence; scaled: vehicle 0, proteasome-inhibitor control 100%;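 active means activation above the mean across all tested compounds plus 3 SD, cutoff set per campaign, cut at about 5.5% in these data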
Large screens that a line does not name were inactive.

Cc1c(C)n(Cc2ccc(F)cc2)c2ccc(C(=O)NCCN3CCOCC3)cc12	none (no result: Lmaj promast, Hsp70 act)
O=C(CN(CC1CCCO1)C(=O)CNS(=O)(=O)c1ccc(F)cc1)NC1CCCCC1 (configuration not stated)	none (no result: Lmaj promast, Hsp70 act)
COC(=O)c1cc2c(C)[nH]c(C)c2cc(C(=O)OC)c1=O	none
CC(=O)Nc1ccc(N(C(=O)c2ccco2)C(C(=O)NC2CCCC2)c2ccc(N3CCOCC3)cc2)cc1 (configuration not stated)	none
CCCC(=O)NC(=S)Nc1ccc(S(=O)(=O)Nc2ccc(OCC)cc2)cc1	none
Cc1ccc(S(=O)(=O)/N=C2\C(=O)c3ccccc3C([O-])=C2n2cc[n+](CCC(C)C)c2)cc1	Lmaj promast 88
Cc1ccc(N=C2C(=S)N(c3ccc(C)cc3)C(=N)N2/N=C/c2ccc(Cl)cc2)cc1	HSF-1 act 108, Lmaj promast 100
O=C(CSc1cn(Cc2ccccc2)c2ccccc12)Nc1nccs1	HSF-1 act 64.6
Cc1nn(-c2cc(N3CCCCC3)ccc2N)c(=O)c2ccccc12	T cruzi repl inconclusive
CCOC(=O)Cc1csc(NC(=O)NC2(C(F)(F)F)Oc3ccccc3O2)n1	Lmaj promast 90
COc1ccccc1/C=C/C(=O)NC(=S)Nc1ccccn1	HSF-1 act 65 (no result: Lmaj promast, Hsp70 act)
CN(C)CCNC(=S)NC1CCCCC1	none
O=C(NCCc1c[nH]c2ccccc12)C(=O)NCC1OCCN1S(=O)(=O)c1ccccc1 (configuration not stated)	Lmaj promast 70
Fc1ccc(NC(=S)Nc2nccs2)cc1	T cruzi repl 65.6, HSF-1 act 64.0
CCOc1ccc(/C=N/NC(=O)C(C)N(c2ccc(OC)cc2)S(C)(=O)=O)cc1 (configuration not stated)	HSF-1 act 64
CC1=NN(c2ccccc2)C(=O)/C1=C/C=C/c1ccc(N(C)C)cc1	Lmaj promast 68
Cc1cc(C)c2oc(-c3ccc(C)c(NC(=S)NC(=O)c4cccs4)c3)nc2c1	none
COC(=O)c1ccc(CN2CCC(CO)(Cc3ccccc3Cl)CC2)cc1	Lmaj promast 97.5
Cc1ccc(NC(=S)Nc2ccccn2)cc1C	none (no result: Lmaj promast, Hsp70 act)
CC(=O)c1c(C(C)=O)c(C)n(-c2cccc([N+](=O)[O-])c2)c1C	none
Nc1ccc(Nc2nc3ccccc3[nH]2)cc1	none (no result: Lmaj promast, Hsp70 act)
COc1ccc(C(=O)O/N=C(\N)Cc2ccc([N+](=O)[O-])cc2)c(OC)c1	none (no result: Lmaj promast, Hsp70 act)
Cc1ccc(-n2c(SCC(N)=O)nnc2-c2ccccn2)cc1C	none
COc1cccc(C(=O)/C=C/c2ccc(N3CCCCC3)c([N+](=O)[O-])c2)c1	none
O=C(Nc1cc(Cl)ccc1-n1cncn1)c1cc(S(=O)(=O)N2CCOCC2)ccc1F	none (no result: Lmaj promast, Hsp70 act)
O=C(O)C1=C[C@H](c2coc3ccccc3c2=O)C[C@H](OCc2ccc(CO)cc2)O1	none
CCOC(=O)C1=C(C)Nc2nc3ccccc3n2C1c1ccncc1 (configuration not stated)	HSF-1 act 79.6
CCc1nn(CC(=O)NCCN2CCN(C)CC2)c(=O)c2cc3c(OC)cccc3n12	none (no result: Lmaj promast, Hsp70 act)
C/C(NC(=O)c1ccccc1F)=C1\C(=O)C[C@@H]2[C@H]1C2(C)C	HSF-1 act 50.9
COc1cccc(NC(=S)NN=C2CCC(C(C)(C)C)CC2)c1 (configuration not stated)	none
COc1ccc2c(n1)Sc1nc3ccccc3nc1N2	HSF-1 act 55.1 (no result: Lmaj promast, Hsp70 act)
CSc1ccc(CN2CCN(C3CCCC3)C(CCO)C2)cc1 (configuration not stated)	T cruzi repl inconclusive, Lmaj promast 62
CCOC(=O)c1c(/N=C/N(C)C)sc(C)c1C	none
COC(=O)CC/C(O)=C1/C(=N)CC(C)(C)CC1=O	HSF-1 act 58.4
CCCN1CCC2(CC1)NC(C(=O)O)Cc1c2[nH]c2ccccc12 (configuration not stated)	none (no result: Lmaj promast, Hsp70 act)
Cc1ccc(-c2csc(NC(=O)C3CCN(S(=O)(=O)c4cccs4)CC3)n2)cc1	Lmaj promast 76.0
O=c1cc(-c2ccccc2)nc(SCCOc2ccccc2Cl)[nH]1	none
N=c1c2c3c(sc2ncn1Cc1ccccc1)CCCC3	Lmaj promast 92
O=C1c2cccc3c([N+](=O)[O-])ccc(c23)C(=O)N1c1ccccn1	HSF1 inh -68, Lmaj promast 100
Cc1cc(Cl)ccc1OCC(=O)NCc1ccncc1	none
CCOC(=O)CC1=NN(c2ccccc2)C(=O)/C1=C\c1ccc(N(C)C)cc1	Lmaj promast 96
Cc1ccc(S(=O)(=O)Nc2ncnc3ccccc23)cc1	none (no result: Lmaj promast, Hsp70 act)
COc1ccc(N2CCN(CCNC(=O)Nc3ccc(C)c(Cl)c3)CC2)cc1	none (no result: Lmaj promast, Hsp70 act)
CCC(C)C(=O)Nc1ccc(S(=O)(=O)Nc2nccs2)cc1 (configuration not stated)	none (no result: Lmaj promast, Hsp70 act)
Cc1ccc(/C=C/C(=O)Nc2ccc(S(=O)(=O)Nc3ncccn3)cc2)cc1	none
Cc1cc(C)nc(NN2C(=O)C=CC2=O)n1	none (no result: Lmaj promast, Hsp70 act)
CN(C(=O)COC(=O)c1ccc2[nH]c3c(c2c1)CCCC3)C1CCS(=O)(=O)C1 (configuration not stated)	none
COc1ccc(C(=O)NCc2nnc(SCC(=O)N3CCc4ccccc43)n2C2CCCCC2)cc1	none
CC1CCc2sc(C(=O)NCCCn3ccnc3)cc2C1 (configuration not stated)	none (no result: Lmaj promast, Hsp70 act)
CC(=O)Nc1ccc(S(=O)(=O)NCc2csc(C)n2)cc1	HSF1 inh -87
COC(=O)c1ccn(Cc2ccccc2Cl)n1	none
Fc1ccccc1Cc1noc(CN2CCN(Cc3ccc4c(c3)OCO4)CC2)n1	T cruzi repl 60, Lmaj promast 84
Cc1nn(-c2ccccc2)c(/N=C/c2ccc(O)cc2)c1-c1ccccc1	HSF-1 act 56, Lmaj promast 52
O=C(Nc1ccccc1)c1ccc2c(c1)OCCO2	none
CCOC(=O)c1c(C)oc2c1c(C(c1cccnc1)N1CCCCC1)c(O)c1ccccc12 (configuration not stated)	Lmaj promast 98
CCOc1ccc(S(=O)(=O)Nc2nc3ccccc3nc2N2CCN(C)CC2)cc1	Lmaj promast 100
O=[N+]([O-])c1ccc(/C=N/n2cnc3ccccc32)s1	T cruzi repl 73.0, HSF-1 act 62.7, Lmaj promast 100.3
N#Cc1ccc(-c2ccc(OCC(O)CN3CCOCC3)cc2)cc1 (configuration not stated)	Lmaj promast 84
CCCNC(=O)c1nnsc1Sc1ccc(Cl)cc1	none
O=C(N/N=C/c1ccccn1)c1cccs1	Lmaj promast 77
Cc1cccc2c(C(=O)N3CCN(c4ccccc4)CC3)cc(-c3ccncc3)nc12	HSF1 inh -70 (no result: Lmaj promast, Hsp70 act)
CC1(C)C(O)=C(c2nc3ccccc3[nH]2)C(=N)N1c1ccccc1	Lmaj promast 82
CCC(=O)Nc1ccc(Nc2ccccc2)cc1	Lmaj promast 93
Cc1ccc(-c2nc(NC(=O)c3ccc(S(=O)(=O)N(CCC#N)CCC#N)cc3)sc2-c2ccccc2)cc1	T cruzi repl 56
CN(C)c1cc(-c2ccc(Cl)c(Cl)c2)oc(=O)c1Cl	none (no result: Lmaj promast, Hsp70 act)
CCc1ccc(C(=O)Cn2ncc(Cl)c(Cl)c2=O)cc1	HSF1 inh -80, T cruzi repl 60
Cc1ccc2nc(N3CCN(C=O)CC3)nc(-c3ccccc3)c2c1	none
Cc1cc(Nc2ccc(Cl)cc2)nc(NCc2ccccc2)n1	Lmaj promast 100
CCN(CCNC(=O)C1CCN(S(=O)(=O)CC)CC1)c1ccccc1	none

High-throughput results deposited in PubChem BioAssay by several laboratories.
